Screening results deposited in PubChem BioAssay by several laboratories.
STAT1 blocker: STAT1 signaling inhibition | 0.35% of 200,000 active | inhibition, % at 5.5 µM | NIH 3T3 STAT1-luciferase reporter, IFN-gamma, luminescence;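 active means inhibition above a set limit, the mean inhibition across all tested compounds plus 3 SD, cut at about 34% in these data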
STAT3 inh: STAT3 signaling inhibition; 0.89% of 190,000 active; U3A cells, IL-6 STAT3-luciferase reporter, luminescence; host cell line lacks STAT1; inhibition, % at 5.5 µM;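 active means inhibition above the mean inhibition across all screened compounds plus 3 SD, cut at about 44% in these data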
STAT1 activator: activators of IFN-gamma induced STAT1 signaling | NIH 3T3 STAT1-luciferase reporter, luminescence; 100% = IFN-gamma alone, no compound | activation (% of control), % at 5.5 µM | 2.6% of 200,000 active | AID 932;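 active means activation above the screen-wide mean activation plus 3 SD, cut at about 130% in these data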
STAT3 activator: activators of IL-6 induced STAT3 signaling. U3A cells, IL-6 STAT3-luciferase reporter, luminescence; 100% = signal with IL-6 EC80 alone. activation (% of control), % at 5.6 µM. 0.91% of 190,000 active;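 active means activation above the screen-wide mean of compound activation plus 3 SD, cut at about 130% in these data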
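System – human U3A cells carrying STAT3-luciferase construct · Probe or stimulus – Interleukin-6, 33 ng/mL · Schedule – compound 1 h, then IL-6 6 h at 37 °C · Signal – luminescence from STAT3-driven luciferase reporter · Evaluation – percent of IL-6-only median luminescence · Benchmarks – IL-6-only high control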
Cl transport mod: modulates chloride dependent transport by human KCC2 | B-score of Tl+ flux slope (higher = more flux/activation; lower = inhibition) at 10 µM | KCC2 cells, thallium flux FluoZin-2 fluorescence | Q9H2X9 | 2.2% of 190,000 active;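 active means thallium flux slope and its plate-corrected score both differing from the plate sample mean at a set confidence after two filtering rounds, in either direction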;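 further: slope of fluorescence scaled to starting intensity during 10 to 20 s after thallium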
HSV augment: HSV replication enhancement. HSV replication augmentation in cells, fold increase. AID 1956. maximum fold increase. 0.005% of 220,000 active; in the data active means maximum fold increase above about 1.5; inconclusive means no clear call, values can overlap the other calls; tested in PC3 cells
Each line names hits and unclear results; the compound was inactive in the other large screens. This is a sample that favours compounds with a hit; in the whole collection about 5.5% have one here.

Cc1cc(NC(=S)NC(=O)C2CC2)ccc1Br	STAT1 activator 139.4
COc1ccccc1NC(=O)NCCN1CCNC1=O	none (no result: STAT1 blocker, STAT3 inh, STAT1 activator, STAT3 activator)
Cc1ccc(CSc2ncnc3c2cnn3-c2ccc(C)cc2)cc1	Cl transport mod 15.7
Clc1ccsc1-c1csc(-c2cccnc2)n1	STAT1 activator 129 (no result: Cl transport mod)
CC(=O)N1CCN(c2ccc(Nc3ncnc4c3oc3ccccc34)cc2)CC1	none
O=C(/C=C/Nc1ccc(Oc2ccccc2)cc1)c1ccco1	STAT1 activator 140
CC(=O)Nc1ccc(S(=O)(=O)N(Cc2ccccc2)C(C)C)cc1	none
CN(C)S(=O)(=O)c1cccc(-c2cn3cc(Cl)ccc3n2)c1	none
CCCC(=O)N1CCc2cc(-c3nc(N)sc3C)ccc21	STAT1 activator 137 (no result: Cl transport mod)
O=C(COc1ccccc1Cl)NC(=S)N1CCc2ccccc21	Cl transport mod 37
CC(C)CN1C(=O)/C(=C/c2cccs2)NC1=S	Cl transport mod 40
CCc1nnc(NC(=O)c2sc3nc4c(cc3c2N)CCCCCC4)s1	none
O=C(CCCOc1ccccc1)Nc1nc2ccccc2[nH]1	STAT1 activator 130
O=C(Nc1ccc2c(c1)CCC2)c1cc2ccccc2o1	STAT1 activator 151 (no result: HSV augment)
c1ccc(Nc2ncnc3sc4c(c23)CCC4)cc1	none
Cc1ccc(-c2nnc(Nc3ccccc3)o2)cc1	STAT1 blocker 72, STAT3 inh 101 (no result: Cl transport mod)
Cc1ccc(CSc2ccc(-c3ccco3)nn2)cc1	none
Cc1cc(C(=O)Nc2cccc(C(=O)O)c2)oc1C	STAT1 blocker 55, STAT3 inh 87
CC(=O)Nc1ccc(-n2cc(-c3ccccc3)[nH]c2=S)cc1	none
Cc1ccccc1-c1nnc(NC(=O)c2cc3ccccc3oc2=O)s1	none
Cn1ccnc1SCC(=O)Nc1ccc2ccccc2c1	STAT1 activator 140
Cn1nc([N+](=O)[O-])nc1Oc1ccc(C(C)(C)C)cc1	none
CC(C)CC(=O)Nc1cccc(-c2nc3ccccc3[nH]2)c1	none (no result: STAT1 blocker, STAT3 inh, STAT1 activator, STAT3 activator, Cl transport mod)
COc1ccc(CN2CSC(=S)N(Cc3ccc(OC)cc3)C2)cc1	none (no result: STAT1 blocker, STAT3 inh, STAT1 activator, STAT3 activator)
CC1CN(C(NC(=O)c2ccccc2)C(Cl)(Cl)Cl)CC(C)O1 (stereo unspecified)	none
COc1cc(/C=N/N=C(\N)c2nonc2N)ccc1O	STAT1 activator 130
COc1ccc(C(=O)NCc2ccc(-c3nc4ccccc4s3)cc2)cc1	none (no result: Cl transport mod)
Cc1cccc(OCC(=O)Nc2cccc(-c3nnc(-c4ccccc4)o3)c2)c1C	STAT1 activator 130 (no result: Cl transport mod)
O=C(Nc1ccccc1)n1cc(-c2ccccn2)c(N2CCOCC2)n1	STAT3 activator 133 (no result: HSV augment)
O=C(CS(=O)(=O)Cc1ccccc1)Nc1nc2c(s1)CCCC2	none
O=C(NC(=S)N1CCCc2ccccc21)c1ccc(Br)cc1	STAT3 activator 133, Cl transport mod 72
CCOC(=O)c1ccc2nc(CCC(=O)N[C@H](C(=O)OC)C(C)C)c(=O)n(CC)c2c1	none
O=[N+]([O-])c1ccccc1S(=O)(=O)N1CCN(Cc2ccc3c(c2)OCO3)CC1	none
CCSc1ccc(-c2cccc([N+](=O)[O-])c2)nn1	STAT1 activator 137
Cc1cccc(N=c2oc3cc(O)ccc3cc2C(N)=O)c1	STAT1 activator 130
O=c1[nH]nc(-c2ccccc2)c2ccccc12	none (no result: STAT1 blocker, STAT3 inh, STAT1 activator, STAT3 activator)
CCSc1nnc(NC(=O)c2ccc(Br)s2)s1	none
Cc1ccc(C(=O)N2CCN(C(=O)c3ccc(C)cc3)C2)cc1	none
O=C(Nc1cccnc1)c1cc(-c2ccc3c(c2)OCO3)on1	STAT1 activator 134
Cc1ccc(N=Nc2c(C)[nH]n(C(N)=S)c2=O)cc1	STAT1 activator 136.6
CC(=O)c1c(C)[nH]c(C(=O)OCCOc2ccccc2)c1C	STAT1 blocker 50.1, STAT3 inh 84.4
O=C(NC(=S)Nc1cccnc1)c1cc2ccccc2o1	STAT1 activator 131, Cl transport mod 88 (no result: HSV augment)
Cc1nn2cc(-c3ccc(N)cc3)nc2s1	STAT1 activator 139 (no result: Cl transport mod)
CC(C)CCNC(=O)NC(=O)COC(=O)CNC(=O)C1CCCCC1	none
Cc1cccc(NC(=O)c2c(O)c3cccc4c3n(c2=O)CC4)c1	STAT3 activator 158 (no result: HSV augment)
O=C(Nc1ccc(-c2nc3cc(Cl)ccc3o2)cc1)C1CCCO1 (stereo unspecified)	STAT1 activator 150
Cc1ccccc1OCC(O)Cn1nnc2ccccc21 (stereo unspecified)	STAT1 activator 142
O=C(Cc1ccc([N+](=O)[O-])cc1)N1CCCc2ccccc21	none
Cc1c(-c2ccc(Br)cc2)nc2ccccn12	STAT1 activator 148.1
Cc1ccc(OCCCC(=O)Nc2nc3ccccc3[nH]2)cc1	none
O=C(CNC(=O)c1ccccc1Cl)OCC(=O)N1CCc2ccccc21	STAT1 activator 134
Cn1c(=O)[nH]c(=O)c2c1nc(N1CCC(Cc3ccccc3)CC1)n2Cc1ccccc1	none
N[C@@H](Cc1cc(I)c(Oc2ccc(O)c(I)c2)c(I)c1)C(=O)O	none
C/C(=N\Nc1ccc([N+](=O)[O-])cc1)c1ccco1	STAT1 activator 156
O=C(N/N=C/c1ccccc1C(F)(F)F)c1ccc(O)cc1	STAT1 activator 130
O=C(Nc1ccc(Cl)c(Cl)c1)OCCNC(=O)c1ccncc1	none
Cc1nc(-c2ccc(C(=O)Nc3ccccc3F)cc2)cs1	STAT1 blocker 75, STAT3 inh 88
Cc1ccc(-c2nn(-c3ccccc3)cc2CO)o1	STAT1 activator 148
O=C(NC(=S)NCC1COc2ccccc2O1)c1ccccc1 (stereo unspecified)	Cl transport mod 4.33
O=C(/C=C/c1ccco1)Nc1nc(-c2ccccn2)cs1	STAT1 activator 129
CC1CCc2c(nc3sc4c(c3c2N)CCCC4)C1 (stereo unspecified)	STAT1 activator 135
COc1cccc(NC(=O)COc2ccccc2C(N)=O)c1	STAT1 activator 134 (no result: Cl transport mod)
O=C(c1cc(COc2c(F)cccc2F)on1)N1CCC(c2ccccc2F)C1 (stereo unspecified)	STAT1 activator 132
COc1cc(OC)cc(C(=O)NC(=S)Nc2nc(-c3cc4ccccc4o3)cs2)c1	none (no result: STAT1 blocker, STAT3 inh, STAT1 activator, STAT3 activator)
Cc1ccc(-c2nnc(-c3ccccc3)o2)cc1Br	none
COc1ccccc1N(CC(O)Cn1c(C)nc2ccccc21)S(=O)(=O)c1ccccc1 (stereo unspecified)	none
